# C1s inh – human complement C1s inhibition; purified C1s, fluorogenic AMC substrate, pooled mixtures; P09871; mean inhibition % of two 10-compound mixtures (hits give high values), % at 5 µM (by protocol); 62,000 tested, 0.16% active;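 active means inhibition above 20% in each of the two 10-compound mixture wells holding the compound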;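 further: 0% = enzyme wells lacking compound mixture and 100% = no-enzyme blank wells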
# Cathepsin G inh – cathepsin G (human) inhibition; P08311; purified enzyme, AMC-tetrapeptide fluorescence, pooled mixtures; inhibition, % at 5 µM (by protocol); 62,000 tested, 0.2% active; AID 581;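 active means inhibition above 20% in each of the two mixture wells holding the compound; inactive means inhibition of 20% or less in either well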;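 further: 0% = enzyme control without mixture and 100% = blank lacking enzyme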
# FXIa mix inh – factor XIa (human) inhibition, mixture screen; P03951; 62,000 tested, 0.19% active; inhibition, % at 5 µM; purified FXIa, fluorogenic substrate, pooled mixtures;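 further: each value is inhibition by a whole ten-compound pool holding the compound; 0% = enzyme with no mixture and 100% = wells lacking enzyme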
# Target sequence (P03951 19-387 limits assumed): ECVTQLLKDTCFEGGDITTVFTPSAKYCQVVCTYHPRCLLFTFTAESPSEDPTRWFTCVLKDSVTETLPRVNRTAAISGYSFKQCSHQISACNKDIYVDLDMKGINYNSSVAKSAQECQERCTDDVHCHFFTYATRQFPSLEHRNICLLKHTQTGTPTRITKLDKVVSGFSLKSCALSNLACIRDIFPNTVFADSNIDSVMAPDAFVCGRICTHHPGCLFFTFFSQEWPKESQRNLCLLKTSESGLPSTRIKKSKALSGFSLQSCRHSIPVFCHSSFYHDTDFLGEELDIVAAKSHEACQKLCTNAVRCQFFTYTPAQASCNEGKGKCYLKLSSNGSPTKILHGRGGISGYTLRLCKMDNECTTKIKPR
# Target sequence (P03951 388-625 limits assumed): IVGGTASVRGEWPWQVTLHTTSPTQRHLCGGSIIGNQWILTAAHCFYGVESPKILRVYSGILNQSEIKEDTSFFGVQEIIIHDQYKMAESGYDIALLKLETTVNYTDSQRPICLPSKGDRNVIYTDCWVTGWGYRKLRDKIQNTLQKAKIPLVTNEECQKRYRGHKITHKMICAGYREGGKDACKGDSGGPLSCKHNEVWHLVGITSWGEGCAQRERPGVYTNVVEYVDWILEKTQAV
# AP ELISA ortho – alternative pathway complement inhibition, orthogonal assay | Human serum alternative complement pathway, LPS-coated ELISA, C3 deposition; tested in compound mixtures | inhibition, % at 5 µM | AID 1235 | 62,000 tested, 0.08% active;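 active means inhibition above 30% in each of the two pooled mixtures holding the compound, so the lower value exceeds 30%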;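 further: 0% = serum in Mg-EGTA without compound and 100% = EDTA serum blank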
#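 Assay system: Human serum alternative complement pathway, C3 deposition on LPS-coated wells | Incubation: 1 h serum-compound exposure at 37 °C | Doses: 5 µM per compound in ten-compound mixtures | Read-out: Percent inhibition | Technique: ELISA with HRP anti-human C3 antibody, TMB substrate, absorbance 450 nm | Replication: Two pool placements per compound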
# Ec RNAP inh – inhibitors of Escherichia coli RNA polymerase | P0A8V2 | E. coli RNA polymerase, fluorescence transcription assay | inhibition, %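 (tested at 10 µM)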 | 62,000 tested, 0.2% active; in the data active means inhibition above about 20%;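 further: 0% = enzyme without compound and 100% = no enzyme blank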
# FXIIa mix inh – blocks human factor XIIa in pooled compound mixtures; P00748; purified FXIIa, fluorogenic substrate; inhibition, % at 5 µM; 62,000 tested, 0.2% active; AID 684;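 further: 0% = enzyme without compound and 100% = no enzyme blank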
# The depositor's hits bear a star; x = no result shown. This is a sample that favours compounds with a hit; in the whole collection about 0.83% have one here. Unless noted, no stated cut-off is given here; in the data, active means inhibition above about 20% (passing the limit was not always enough); inactive means the rest.
SMILES,C1s inh,Cathepsin G inh,FXIa mix inh,AP ELISA ortho,Ec RNAP inh,FXIIa mix inh
CCOC(=O)c1oc2ccccc2c1NC(=O)c1cccc(OC)c1OC,9,12,3,3,0,9
O=C(Nc1ccc(F)cc1)C1CCCCC1,-13,-6,-2,-9,6,-12
CCCC(NS(=O)(=O)c1ccc(Br)cc1)C(=O)O (centres undefined),-11,-3,1,15,-7,-5
CC(=O)Nc1sc2c(c1CN1CCN(c3ccccn3)CC1)CCCC2,-1,-3,-2,-2,6,8
Cc1ccccc1N1C(=O)C(Cl)=C(N2CCCCCC2)C1=O,0,4,3,12,11,14
CCOC(=O)NC1(Nc2ccc(Cl)cn2)Oc2ccccc2O1,0,-3,5,-8,25*,3
CC(C)(C)OC(=O)N[C@@H](Cc1ccccc1)c1nnc(S(=O)(=O)Cc2ccccc2)o1,5,83*,8,31*,x,-3
CC(=O)Nc1nc(CC(=O)c2ccccc2)cs1,-9,46,36*,9,3,-13
COc1ccc2c(c1)CCc1c(C(=O)Nc3cc(C)n(Cc4ccc(Cl)cc4)n3)noc1-2,12,66*,33,19,0,10
CCc1cc(C(=O)OC)c(N2C(=O)C3C4C=CC(C4)C3C2=O)s1 (centres undefined),-11,-5,7,-16,8,52*
CCn1c(SCC(=O)Nc2ccc3c(c2)OCCO3)nnc1-c1ccco1,16,12,11,16,4,-16
Cc1ccccc1C(=O)Nc1ccc(Cl)cn1,9,-1,-3,4,12,32
CCc1nc2ccccc2n(CC)c1=O,-23,0,-18,-9,3,0
Cc1cc(-c2ccccc2C(=O)NCc2ccccc2)on1,16,59,27*,5,14,5
CCN(CCCNC(=O)CCNC(=O)Cn1cnc2ccccc2c1=O)c1ccccc1,14,10,5,19,-1,0
CC(C)C(=O)N(Cc1cc2ccccc2[nH]c1=O)C(C)(C)C,-18,-2,2,1,10,4
CCOCCn1c(CN2CCCCC2)nc2c1c(=O)n(C)c(=O)n2C,-25,-2,13,-2,8,-18
Cc1ccsc1/C=c1\sc2ncnn2c1=O,11,43*,13,12,3,19
O=C(Cc1cccs1)N(c1ccccc1)C1C=CS(=O)(=O)C1 (centres undefined),16,9,3,11,5,8
Cc1cc(NC(=O)c2cccc(S(=O)(=O)N3CCCCCC3)c2)n(-c2ccccn2)n1,43*,42,3,3,-5,11
COc1ccc(C(=S)N2CCN(C)CC2)cc1Br,17,-14,-2,9,-4,3
COCCN1C(=O)c2ccccc2C(C(=O)NCc2ccco2)C1c1c[nH]c2ccccc12 (centres undefined),15,12,3,13,6,2
CC(NC(=O)c1cc2ccccc2o1)C(=O)O (centres undefined),-3,-1,8,22,44*,-1
CCc1ccc(-c2cn(-c3nc(C)cc(C)n3)c(=N)o2)cc1,52*,8,5,-3,10,-3
Cc1nc2ccccn2c1P(=O)(N1CCCCC1)N1CCCCC1,-5,4,6,17,-3,20*
O=C(NCCN1CCOCC1)c1ccc(-c2ccccc2)cc1,-24,5,-3,15,3,-32
CSc1nsc(SCC(=O)N2CCN(c3ccccc3)CC2)n1,2,1,1,-3,-2,8
COc1ccccc1N1C(=O)C2C3C=CC(C3)C2C1=O (centres undefined),0,-4,1,2,0,21*
CCSc1nc(C)cc(Oc2ccc(=O)n(C)n2)n1,-7,0,8,-7,6,4
COC(=O)C1=C(C)N(C)C(C)=C(C(=O)OC)C1c1ccccc1C,10,9,24*,-1,8,3

# Screening data: PubChem, PCMD
